A selection: hits, their analogues and other compounds. The true share with any hit is near 2.6%.
UCH37 inh: human UCH37 deubiquitinating enzyme inhibition; purified proteasome/UCH37, Ub-AMC cleavage fluorescence; inhibition, % (no concentration beside the values); hit rate 0.33% among 330,000;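 active means mean inhibition over replicate wells above about 20%, limit read from the data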
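Signal – fluorescence, ex 355 nm, em 460 nm · System – Proteasome-bound UCH37 · Input – 0.15 nM proteasome as dispensed · Timing – 30 min preincubation with enzyme, 25 min cleavage at room temperature · Read-out basis – percent inhibition of cleavage signal versus uninhibited and no-proteasome wells · Medium – Tris-HCl pH 7.4 with ATP-MgCl2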
Casp6 inh: caspase-6 (human) enzyme inhibition. P55212. inhibition, % at 12.5 µM. purified caspase-6, Z-VEID-R110 cleavage fluorescence. AID 686996. hit rate 0.53% among 350,000;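 active means mean inhibition across replicates at least about 35%, with every replicate also reaching that limit, limit read from the data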
Target sequence (P55212 24-179 limits assumed): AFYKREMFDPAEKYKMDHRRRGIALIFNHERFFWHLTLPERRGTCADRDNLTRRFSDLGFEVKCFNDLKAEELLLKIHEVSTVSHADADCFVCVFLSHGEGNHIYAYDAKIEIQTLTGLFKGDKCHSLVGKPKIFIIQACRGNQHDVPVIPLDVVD
Target sequence (P55212 194-293 limits assumed): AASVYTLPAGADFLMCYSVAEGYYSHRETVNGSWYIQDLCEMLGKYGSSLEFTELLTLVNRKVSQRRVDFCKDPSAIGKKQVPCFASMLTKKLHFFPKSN
NSD2 HMT inh: blocks human histone methyltransferase NSD2; NSD2 peptide methylation, AlphaScreen, 120 min; inhibition, % at 12.5 µM; hit rate 0.54% among 310,000; in the data active means inhibition above about 50%
FGF22 binding: FGF22 (human) thermal shift binding; recombinant FGF22 thermal shift, SYPRO orange fluorescence; percent of sucrose octasulfate shift, DMSO zero; Q9HCT0; hit rate 1.5% among 340,000; activity (Tm shift, normalised), % at 9.99 µM; AID 651658;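 active means mean Tm shift, scaled 0 neutral to 100 positive control, at about 1.3% or above, every replicate too, limit read from the data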
Target sequence (Q9HCT0 whole entry, looked up): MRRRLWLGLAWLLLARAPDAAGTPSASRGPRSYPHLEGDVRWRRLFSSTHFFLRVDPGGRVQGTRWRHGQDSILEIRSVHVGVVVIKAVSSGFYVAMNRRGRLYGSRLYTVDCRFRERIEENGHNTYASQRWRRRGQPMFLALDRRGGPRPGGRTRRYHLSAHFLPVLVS
SIRT5 inh: inhibitors of human sirtuin-5 desuccinylase; AID 652115; hit rate 1.1% among 330,000; inhibition, % at 15 µM; Purified SirT5, succinyl-peptide AMC, trypsin-coupled fluorescence; in the data active means inhibition above about 15%
Each line names hits and unclear results; the compound was inactive in the other large screens; ! = not confirmed by another sample.

O=C(CSc1nnc2n1CCCCC2)NCc1ccccc1	FGF22 binding 43 (no result: UCH37 inh, NSD2 HMT inh, SIRT5 inh)
Cc1ccc(-n2[nH]c(C)c(/C=N/Nc3ccc([N+](=O)[O-])cc3[N+](=O)[O-])c2=O)cc1C	NSD2 HMT inh 62 (no result: UCH37 inh, Casp6 inh, FGF22 binding, SIRT5 inh)
CCOC(=O)/C(=C\C=C\N1CCOCC1)C(C)=O	SIRT5 inh 16
CCC/C=C/c1ccc(CN2C(C)C(=O)N(Cc3cn(CCC4OCCCO4)nn3)CCS2(=O)=O)cc1 (stereo not drawn)	SIRT5 inh 22 (no result: UCH37 inh, NSD2 HMT inh)
CC1=NN(c2cccc(Cl)c2)C(=O)C1	none (no result: NSD2 HMT inh)
O=C(c1cccc([N+](=O)[O-])c1)N1CCN(C/C=C/c2ccccc2)CC1	none (no result: NSD2 HMT inh)
CC(c1ccon1)N(C)C(=O)c1cccc(OC2CCN(S(C)(=O)=O)CC2)c1 (stereo not drawn)	SIRT5 inh 15 (no result: UCH37 inh)
O=C(O)c1c(-c2ccc(Cl)cc2)cn2ccccc12	FGF22 binding 43.0
CN(C)c1ccc(N=Nc2nc3ccccc3n2C)cc1	none (no result: NSD2 HMT inh)
CCCN(CC1CC1)C(=S)Nc1ccc(C(C)=O)cc1	none
Cc1ccc2cccc(OCC(=O)N3CCc4ccccc43)c2n1	none
O=Cc1ccc(-c2ccccc2C(=O)O)o1	FGF22 binding 43
COC(=O)c1ccccc1-c1ccc(C=O)o1	none (no result: FGF22 binding)
COc1cc(-c2nc(CN3CCN(c4ncccn4)CC3)c(C)o2)ccc1F	FGF22 binding 43
CN1CCN(/N=C/c2cccc(Cl)c2Cl)CC1	FGF22 binding 44.0 (no result: UCH37 inh)
COC(=O)CN1CC(=O)N(c2ccccc2)C1=S	FGF22 binding 43
NS(=O)(=O)c1ccc(NC(=O)COC(=O)c2cn(-c3ccccc3)nc2-c2ccc(F)cc2)cc1	none (no result: Casp6 inh, FGF22 binding, SIRT5 inh)
Cc1ccc(C(=O)N(C)CC(=O)Nc2ccc(Cl)c(C(F)(F)F)c2)cc1S(=O)(=O)N1CCCCC1	SIRT5 inh 19
O=C(COC(=O)Cc1cccc(C(F)(F)F)c1)NCc1ccco1	Casp6 inh 58.2
CCN(CC)CCCNc1nc(-c2ccccc2)nc2ccccc12	none (no result: Casp6 inh, FGF22 binding, SIRT5 inh)
Cc1noc(/C=C/N(C)C)c1S(=O)(=O)N1CCCC(C(=O)N2CCCCC2)C1 (stereo not drawn)	SIRT5 inh 17.2 (no result: NSD2 HMT inh)
Cc1cc(C(=O)NN=Cc2sccc2C)no1	none (no result: Casp6 inh, NSD2 HMT inh, FGF22 binding, SIRT5 inh)
N#Cc1ccc(-c2ccc3c(c2)[C@@H]2[C@@H](CCN2C(=O)C2CCCC2)[C@@H](CO)N3)cc1	none (no result: UCH37 inh, NSD2 HMT inh, FGF22 binding)
O=c1[nH]c(-[n+]2ccccc2)c(C=N/N=C(\[O-])c2ccccc2)s1	none (no result: Casp6 inh, NSD2 HMT inh, FGF22 binding, SIRT5 inh)
C[C@@H]1CN([C@H](C)CO)C(=O)Cc2cc(NC(=O)Nc3cccc4ccccc34)ccc2O[C@@H]1CN(C)CC1CC1	none (no result: UCH37 inh, NSD2 HMT inh)
CCOc1ccc(N(Cc2ccc(OC)cc2)C(=O)c2ccco2)cc1	none (no result: UCH37 inh)
O=C(c1ccncc1)N1CC2(C1)[C@@H](c1ccccc1)[C@@H](CO)N2Cc1ccccn1	none (no result: UCH37 inh, NSD2 HMT inh)
CCCC(=O)Nc1ccc2c(c1)C(=O)N(C)[C@H]1CC[C@H](CC(=O)Nc3ccc(C)cc3)O[C@@H]1CO2	none (no result: UCH37 inh, NSD2 HMT inh)
COc1ccc(S(=O)(=O)N(C)C[C@H]2Oc3ccc(NC(=O)CCN4CCOCC4)cc3CC(=O)N([C@@H](C)CO)C[C@H]2C)cc1	none (no result: UCH37 inh, NSD2 HMT inh)
COc1ccccc1NC(=O)CSc1nnnn1C	none (no result: Casp6 inh, FGF22 binding, SIRT5 inh)
COCCNC(=O)/C(C#N)=C/c1cccc(/C=C(\C#N)C(=O)NCCOC)c1	none (no result: SIRT5 inh)
COc1cc2c(cc1OC)-c1cc(Nc3ccc(C(=O)O)cc3)nc(=O)n1CC2	Casp6 inh 40.9
COc1ccc(C=NOC(=O)Nc2ccccc2OC)cc1	none (no result: Casp6 inh, NSD2 HMT inh, FGF22 binding, SIRT5 inh)
CCS(=O)(=O)C1=NN2C(=N)/C(=C\c3ccc(OCCOc4cccc(OC)c4)c(OC)c3)C(=O)N=C2S1	Casp6 inh 45, SIRT5 inh 18 (no result: FGF22 binding)
O=C(C[C@H]1C[C@H]2c3cc(NS(=O)(=O)c4ccccc4)ccc3O[C@H]2[C@H](CO)O1)N1CCOCC1	none (no result: UCH37 inh, NSD2 HMT inh)
S=C(NCc1ccccc1Cl)NC1CCCC1	FGF22 binding 43
Cc1cccc(OCC(=O)Nc2cc(C)on2)c1	UCH37 inh 34 (no result: Casp6 inh, FGF22 binding, SIRT5 inh)
COc1cc(CC(=O)Nc2ccccc2N2CCOCC2)cc(OC)c1OC	FGF22 binding 43
Cc1ccnc(NC(=O)CCC(=O)N(Cc2ccco2)C(C(=O)NC(C)C)c2ccc(F)cc2)c1 (stereo not drawn)	SIRT5 inh 100
COc1ccc(NC(=S)N2CCC(C(=O)c3ccc(F)cc3)CC2)c(OC)c1	SIRT5 inh 25
C/C(=N\NC(=O)c1sccc1C)c1cccnc1	none (no result: UCH37 inh)

Screens deposited in PubChem by several laboratories.
